Measured values gathered from unrelated publications.
Compare with care: the assays were run in different laboratories.
Target: Serine/threonine-protein kinase PAK 2 (PAK2, Homo sapiens, UniProt Q13177)

For `O=C(N1CCS(=O)(=O)CC1)N1C[C@H](c2ccc(OC(F)(F)F)cc2)C[C@H](c2nc(C3CC3)no2)C1`, the remaining binding was 90% (cell-free assay, competition with immobilised ligand; 1 µM).
`C[C@H]1CCN(c2nccc(-c3cnn4ncccc34)n2)C1` has a remaining binding of 59% (binding; 1 µM).
`O=C(NCCCN1CCOCC1)c1ccc(Nc2ncc(Cl)c(-c3ccc(Cl)s3)n2)cc1` has a remaining binding of 90% (binding, competition with immobilised ligand; 1 µM).
For `COc1cnc(Nc2cccc(S(N)(=O)=O)c2)nc1N1CCN(c2ccccc2)C(=O)C1`, the remaining binding was 83% (binding, competition with immobilised ligand; 1 µM).
The remaining binding of `CN(C)c1ncc(F)c(-c2cnn3ncccc23)n1` is reported as 89% (binding; 1 µM).
`O=C(NCCCN1CCOCC1)c1ccc(Nc2nccc(-c3cc4ccccc4s3)n2)cc1` gave a remaining binding of 100% (binding, competition with immobilised ligand; 1 µM).
For `C[C@@H]1CN(c2ccc3ncc(-c4ccc5[nH]nc(C6CC6)c5c4)n3n2)C[C@H](C)O1`, the remaining binding was 76% (binding, competition with immobilised ligand; 50 nM).
For `CCS(=O)(=O)c1cc2cc(C[C@@](O)(CC(C)(C)c3ccc(F)cc3C(N)=O)C(F)(F)F)[nH]c2cn1`, the remaining binding was 94% (cell-free assay, competition with immobilised ligand; 1 µM).
With `CCN1CCN(Cc2ccc(C(=O)Nc3ccc(C)c(Oc4ccc5c(c4)CC(=O)N5)c3)cc2C(F)(F)F)CC1` the remaining binding was 100% (binding, competition with immobilised ligand; 1 µM).
With `C[C@@H](c1cccc(C#N)c1)n1cc(Cl)cc(C(N)=O)c1=N` the remaining binding was 96% (cell-free assay, competition with immobilised ligand; 1 µM).
The remaining binding of `Cc1cnn2ncc(-c3ccnc(N(C)C)n3)c2c1` is reported as 96% (binding; 1 µM).
The remaining binding of `CC(C)(C)c1ccc(-c2nc(CBr)nn2-c2cccc(O)c2)cc1` is reported as 100% (cell-free assay, competition with immobilised ligand; 10 µM).
`CNC(=O)[C@@H]1CC[C@@H](n2c(-c3ccc4cnccc4c3)nc3ccc(C(=O)NCc4cccc(C(N)=O)c4)cc32)C1` gave a remaining binding of 96% (binding, competition with immobilised ligand; 1 µM).
With `C[C@@]1(Cc2ccc(C#N)cc2)C(=O)N(c2cc(Cl)cc(Cl)c2)c2ncc(C(=O)NC3(c4nc(C5CCC5)no4)CC3)n21` the remaining binding was 64% (cell-free assay, competition with immobilised ligand; 1 µM).
`CC1CCCN1c1nccc(-c2cnn3ncccc23)n1` (stereo not drawn) has a remaining binding of 100% (binding; 1 µM).
With `COc1ncc2cc3ccccc3nc2c1C#N` the remaining binding was 85% (cell-free assay, competition with immobilised ligand; 5 µM).
For `CN(C)CC#Cc1ccc(OCCCc2sc(N3CCc4cccc(C(=O)Nc5nc6ccccc6s5)c4C3)nc2C(=O)O)c(F)c1`, the remaining binding was 93% (cell-free assay, competition with immobilised ligand; 1 µM).
With `N[C@H]1CCN(c2nccc(-c3cnn4ncccc34)n2)C1` the remaining binding was 87% (binding; 1 µM).
For `Cc1c(C(=O)O)cc(-c2ccc(C3CCNCC3)cc2)c2ccc(-c3ccc(C(F)(F)F)cc3)cc12`, the remaining binding was 100% (cell-free assay, competition with immobilised ligand; 1 µM).
`CN(CCCC(F)(F)F)c1nccc(-c2cnn3ncccc23)n1` has a remaining binding of 100% (binding; 1 µM).
With `O=C(NCC1CCOCC1)c1n[nH]cc1NC(=O)c1c(F)cccc1F` the remaining binding was 60% (binding, competition with immobilised ligand; 1 µM).
`COc1cc(-c2cn(C3CCc4c(F)cccc4N(CC(F)(F)F)C3=O)nn2)ccc1-n1cnc(C)c1` (stereo not drawn) has a remaining binding of 91% (cell-free assay, competition with immobilised ligand; 1 µM).
For `COc1ccnn2ncc(-c3ccnc(N(C)C)n3)c12`, the remaining binding was 78% (binding; 1 µM).
`Cc1cnc(Nc2ccc(C(=O)N3CCC(N4CCCC4)CC3)cc2)nc1-c1cc2ccccc2s1` has a remaining binding of 76% (binding, competition with immobilised ligand; 1 µM).
